The list is not random: actives were taken first. Their share in the collection is about 2.1%.
AF4-AF9 inh: blocks AF4 peptide binding to human AF9; actives 0.47% (n = 350,000); AID 651704; P42568; inhibition, % at 10 µM; AlphaScreen, biotin-AF4 peptide binding to FLAG-AF9;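 active = every replicate reaching a set inhibition limit, whatever the replicate mean, cut at about 25% in these data; inconclusive = mean inhibition reaches that limit but some replicates miss it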;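 also: 0% = plate neutral control median and 100% = total signal loss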
Target sequence (P42568 whole entry, looked up): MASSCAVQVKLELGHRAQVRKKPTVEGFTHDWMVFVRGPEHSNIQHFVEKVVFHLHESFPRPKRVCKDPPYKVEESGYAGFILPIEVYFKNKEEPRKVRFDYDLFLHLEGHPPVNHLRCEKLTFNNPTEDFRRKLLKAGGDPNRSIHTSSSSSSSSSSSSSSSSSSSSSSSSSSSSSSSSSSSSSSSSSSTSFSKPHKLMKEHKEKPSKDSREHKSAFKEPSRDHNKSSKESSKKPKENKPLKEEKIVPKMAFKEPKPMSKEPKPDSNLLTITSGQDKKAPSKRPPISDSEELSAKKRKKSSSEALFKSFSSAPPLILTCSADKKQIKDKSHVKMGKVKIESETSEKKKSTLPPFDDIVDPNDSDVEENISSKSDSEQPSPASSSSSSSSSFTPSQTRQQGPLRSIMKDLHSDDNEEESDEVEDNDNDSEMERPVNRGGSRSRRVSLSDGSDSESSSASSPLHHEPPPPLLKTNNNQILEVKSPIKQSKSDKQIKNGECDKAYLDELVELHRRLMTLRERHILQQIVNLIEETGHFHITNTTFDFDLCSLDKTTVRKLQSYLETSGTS
PAX8 inh HTS: lowers PAX8-driven luciferase in RMG-I cells; actives 1.2% (n = 360,000); AID 652154; inhibition, % at 12.6 µM; RMG-I TPO-luciferase reporter, SteadyGlo, 24 h;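 active = mean replicate inhibition at least 60% with every replicate also reaching 60%; inconclusive = only one of the two criteria is met; inactive = mean below 60% and not all replicates reaching 60%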;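 also: luciferase light reporting Pax8 driven TPO promoter activity; plate controls were median of neutral control wells for no effect and mitoxantrone controls for full effect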
Xi reactivation: X-chromosome reactivation activator; XiGFP mouse fibroblasts, % GFP-positive cells imaging, 3 d; cells co-treated with 5-aza-dC sensitizer; scaled so ellipticine positive control = 100%; activation, % at 7.58 µM; actives 0.055% (n = 360,000);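 active = mean normalized replicate activation at least 10% and every replicate at or above 10%; inconclusive = only one of the two criteria met; inactive = mean below 10% and not all replicates reach 10%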;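 also: 0% = median of on-plate neutral control wells and 100% = ellipticine 6 µM median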
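Material: XiGFP fibroblasts, SV40-immortalized. Buffer or medium: DMEM plus 5-aza-dC sensitizer. Compound: single concentration per compound, delivered by pin transfer. Times: 3 days compound exposure. Controls: ellipticine 6 µM.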
GSIS activator: primary screen for activators of insulin secretion dependent on glucose, INS-1E cells, GLuc reporter luminescence. INS-1E GLuc reporter insulin secretion, 2-3 h. activation, % at 16.6 µM. actives 0.61% (n = 370,000);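 active = lowest replicate activation of at least 40%, so every replicate reaches that level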;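 also: 0% = median of neutral control wells and 100% = median of IBMX positive control wells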
PGC1a acetyl inh: modulators of PGC1a acetylation; inhibition, % at 15.6 µM; actives 0.17% (n = 350,000); U2OS PGC1a acetylation, AlphaScreen anti-acetyl-lysine; with virally co-expressed GCN5 acetyltransferase; AID 651687;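 active = every replicate shows inhibition of at least 40%; inconclusive = mean inhibition at least 40% but some replicate below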;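 also: 0% = neutral control wells and 100% = positive control wells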
EWS-Fli block: blocks EWS/Fli oncoprotein-driven transcription | A673 NR0B1-luciferase reporter, viability-normalised | inhibition, % at 12.6 µM | actives 0.67% (n = 350,000) | AID 651661;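 active = mean inhibition of at least 50% after viability correction, with every replicate also passing that limit; inconclusive = mean reaches 50% but only one of two replicates passes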;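 also: firefly luciferase signal divided by Alamar Blue viability fluorescence both relative to DMSO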
An asterisk follows results filed as active; ? = inconclusive; . = no result shown.

SMILES	AF4-AF9 inh	PAX8 inh HTS	Xi reactivation	GSIS activator	PGC1a acetyl inh	EWS-Fli block
O=C(C[C@H]1C=C[C@H](NC(=O)C2CC2)[C@@H](CO)O1)NCc1ccncc1	2.2	-7.0	0.0	7.0	-4.5	-0.5
COc1cc(/C=N/NC(=O)c2ccc(CN3C(=O)c4cccc5cccc3c45)cc2)cc(OC)c1O	-1.1	97.7*	-0.2	24.4	-5.1	5.4
COc1ccc(-c2ccc3c(c2)[C@H]2[C@H](CCN2C(=O)c2cnccn2)[C@H](CO)N3)cc1	2.5	12.3	0.0	-1.6	-4.5	-2.3
COc1ccc(C2=Nn3c(nnc3-c3ccccc3OC)SC2)cc1OC1CCOC1 (centres undefined)	8.1	68.3*	1.3	56.3*	.	36.0
Cc1ccc(-c2nc(-c3ccccc3)no2)c(Cl)c1	-6.4	-11.7	0.1	1.8	-2.5	83.9*
CCNC(=S)NCc1ccc2[nH]c(C)cc2c1	27.0*	-12.5	0.0	-14.9	-21.5	-0.8
C[C@@H]1CN([C@H](C)CO)C(=O)c2cccc(NC(=O)c3nc4ccccc4s3)c2O[C@H]1CN(C)Cc1ccncc1	6.8	23.3	0.0	-7.7	6.1	5.8
CC(=O)Nc1ccc(OCCC[n+]2ccccc2)cc1	30.8*	7.4	0.0	.	.	13.3
CC(C)C(=O)NC(c1ccc(Cl)cc1Cl)c1ccc2cccnc2c1O (centres undefined)	2.5	59.8	0.3	-16.6	17.0	6.6
CCOC(=O)CCCCC(=O)c1[nH]c(=O)[nH]c1CN1CCOCC1	85.0*	.	.	5.7	-5.0	2.7
O=C(Nc1ccc(F)cc1)N1CCCCN2[C@H](C1)[C@H](c1ccc(C#Cc3ccccc3)cc1)[C@@H]2CO	-1.4	-40.5	0.0	2.5	3.8	1.2
C[C@@H]1CN([C@@H](C)CO)C(=O)c2cc(N(C)C)ccc2O[C@@H]1CN(C)Cc1ccc(C(=O)Nc2ccccc2N)cc1	-11.1	45.6	.	.	-3.2	82.0*
CCOC(=O)c1[nH]cnc1N=Nc1c(O)ccc2ccccc12	.	22.7	0.1	23.2	.	.
CC(C)NC(=O)Nc1cccc2c1O[C@@H](CN(C)Cc1ccc3c(c1)OCO3)[C@H](C)CN([C@H](C)CO)C2=O	1.4	14.5	0.1	-4.9	.	.
Cc1ccc(S(=O)(=O)Nc2ccc3c(c2)C(=O)N([C@H](C)CO)C[C@@H](C)[C@H](CN(C)Cc2ccc(Cl)c(Cl)c2)OCCCC[C@H](C)O3)cc1	6.1	96.0*	0.1	-15.1	10.7	29.4
C/C(=N\NC(=O)CN1CCCCC1)c1ccccc1O	2.2	-6.0	1.3	-1.6	43.8*	-14.5
Cc1ccc(S(=O)(=O)N(C)C[C@@H]2Oc3ccc(NC(=O)Nc4ccc(C(F)(F)F)cc4)cc3CC(=O)N([C@@H](C)CO)C[C@@H]2C)cc1	-0.5	81.1*	2.4	-1.1	-5.1	51.5*
C[C@H](CO)N1C[C@H](C)[C@@H](CN(C)Cc2ccc(-c3ccccc3)cc2)Oc2ncc(-c3cccnc3)cc2C1=O	12.4	.	-0.3	-17.1	-8.7	68.7*
N#C[C@H]1[C@@H](c2ccc(C#Cc3ccc(F)cc3)cc2)[C@H](CO)N1C(=O)Nc1ccc(F)cc1	-1.0	93.6*	0.4	9.5	6.5	16.8
C[C@@H]1CN([C@@H](C)CO)C(=O)c2cccc(NC(=O)Nc3ccc(F)cc3)c2O[C@@H]1CN(C)C(=O)NC1CCCCC1	-2.9	11.0	-0.1	-11.7	-0.5	1.7
COc1ccc(C(=O)Nc2ccccc2C(=O)NCc2cccnc2)cc1OC	-0.9	6.2	0.9	40.9*	-6.4	.
Cc1ccccc1NC(=O)CC1c2ccccc2CC(C)(C)N1C (centres undefined)	0.5	7.3	-0.4	-38.2	82.6*	0.0
CCCCCC1NC(=O)NC1CCCCCC(=O)O (centres undefined)	.	-9.2	.	.	2.6	.
COc1ccc(C(=O)NCC(=O)OCC(=O)Nc2ccc(C)c(S(=O)(=O)N(C)C)c2)cc1OC	-20.1	9.0	-0.2	68.0*	31.6	20.6
C[C@H](CO)N1C[C@H](C)[C@@H](CN(C)S(=O)(=O)c2ccc(F)cc2)Oc2cc(C#Cc3ccc(F)cc3)ccc2S1(=O)=O	-2.4	.	-0.1	-12.1	0.1	19.4
SMILES	AF4-AF9 inh	PAX8 inh HTS	Xi reactivation	GSIS activator	PGC1a acetyl inh	EWS-Fli block
Cc1ccc(-c2nc(-c3ccccc3)no2)cc1	.	.	.	.	1.3	.
C[C@@H]1CCCCO[C@H](CN(C)C(=O)Cc2ccccc2)[C@@H](C)CN([C@@H](C)CO)C(=O)c2cc(NS(=O)(=O)c3ccc(Cl)cc3)ccc2O1	-7.1	78.5*	0.3	-16.4	8.2	1.9
O=C(c1ccc2c(c1)OCO2)N1CC2(C1)[C@H](c1ccccc1)[C@H](CO)N2C(=O)C1CCCC1	-3.4	.	0.1	10.5	.	-7.2
C[C@@H]1CN([C@@H](C)CO)S(=O)(=O)c2ccc(/C=C/c3ccccc3)cc2O[C@H]1CN(C)C(=O)NC1CCCCC1	5.3	-4.0	0.6	-14.7	-0.8	6.6
Cc1ccccc1NC(=O)CN1CCN(C)CC1	0.5	15.3	0.2	4.5	7.6	-1.8
O=C(C[C@H]1C[C@@H]2c3cc(NC(=O)NC4CCCCC4)ccc3O[C@@H]2[C@@H](CO)O1)NCc1ccccc1	1.0	11.8	0.2	10.6	4.6	0.0
COCCCNc1ccc([N+](=O)[O-])cc1C(=O)Nc1cccc(C)n1	1.5	40.1	0.0	45.5*	7.0	7.7
CC1(C)Oc2cc(N)c([N+](=O)[O-])cc2O1	.	.	.	.	-6.7	.
O=C(Cc1ccc(NC2=NC3CS(=O)(=O)CC3S2)cc1)NCCc1ccccc1 (centres undefined)	2.3	5.2	0.0	-0.7	.	2.2
COc1ccc(CNc2nn3c(-c4cccc(C(=O)N(C)C)c4)cnc3s2)cc1	-1.6	7.0	0.5	25.9	.	0.1
C[C@@H]1CCCCO[C@@H](CN(C)Cc2ccc(C(F)(F)F)cc2)[C@@H](C)CN([C@H](C)CO)C(=O)c2cc(NC(=O)Nc3ccc(F)cc3)ccc2O1	-2.6	18.9	0.0	-6.4	11.4	3.1
COCC(=O)N1[C@H](CO)[C@@H]2c3ccccc3N(C(=O)NC(C)C)C[C@@H]21	-2.8	.	0.2	7.2	5.6	14.3
COc1ccc([Si](C)(C)[C@@H]2[C@@H](CCO)O[C@]3(C(=O)N(Cc4ccccc4)c4ccc(N5C(=O)c6cccc7cccc5c67)cc43)[C@H]2C)cc1	-0.4	88.0*	.	.	-17.5	-0.3
C[C@@H]1CCCCO[C@H](CN(C)Cc2ccc3c(c2)OCO3)[C@@H](C)CN([C@@H](C)CO)C(=O)c2cc(NC(=O)C3CCCCC3)ccc2O1	4.3	6.0	0.1	-24.1	.	6.4
O=C(N/N=C/c1ccc([N+](=O)[O-])o1)c1ccncc1	-0.1	-29.6	0.0	-12.9	-10.8	22.3
CCOc1ccc(C(=O)Nc2ccc(-c3nc4ccccc4[nH]3)cc2)cc1[N+](=O)[O-]	.	-21.3	0.0	101.5*	.	.
C[C@H](NC(=O)C[C@@H]1C[C@@H]2c3cc(NC(=O)CN(C)C)ccc3O[C@@H]2[C@H](CO)O1)c1ccccc1	-0.3	-11.5	-0.1	9.2	3.7	1.6
COc1ccc(CN(C)C[C@H]2OCCCC[C@H](C)Oc3ccc(NC(=O)c4ccccc4)cc3C(=O)N([C@H](C)CO)C[C@H]2C)cc1	9.2	-22.9	0.0	-24.6	7.3	-1.4
COc1ccc(CN(C)C[C@H]2OCCCC[C@H](C)Oc3ccc(NC(=O)Nc4ccc(C(F)(F)F)cc4)cc3C(=O)N([C@@H](C)CO)C[C@@H]2C)cc1	8.8	106.1*	-0.1	-22.5	9.4	71.3*
CNC(=O)C[C@H]1CC[C@H]2[C@H](COc3ccc(NC(=O)c4ccccc4Cl)cc3C(=O)N2C)O1	-1.6	-17.4	0.3	15.6	-0.6	6.1
COc1ccc(/C=C2\SC(N3CCCCC3)=NC2=O)cc1OC	-1.0	-5.1	0.1	66.0*	.	-21.6
